Reference: ChEMBL document CHEMBL1127562, “N-substituted spirosuccinimide, spiropyridazine, spiroazetidine, and acetic acid aldose reductase inhibitors derived from isoquinoline-1,3-diones. 2” (J Med Chem, 1994)
The source made the active and inactive calls. The calls are words filed in the database; no cut-off is given here.

Experiments:
Rattus norvegicus [1] = assay: Tested for in vivo inhibition of galactitol accumulation in the lens of galactose-fed rats at the dose of 55 (mg/kg/day); NS=Not significant; assay type: functional, organism-based; details: Lens of camera-type eye
Rattus norvegicus [2] = assay: Tested for in vivo inhibition of galactitol accumulation in the sciatic nerve of galactose-fed rats at the dose of 55 (mg/kg/day); NS=Not significant; assay type: functional, organism-based
Summary of the method: (§1)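 Rats fed a 20% galactose diet for 4 days, with test compound given in the diet at the stated daily dose (mg/kg/day). Read-out is inhibition of galactitol (polyol) accumulation in sciatic nerve. Values are % inhibition, mean ± SEM of six animals; p < 0.01 unless marked (some p < 0.05). NS = no significant inhibition of polyol accumulation. Tolrestat was the reference standard.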

Rattus norvegicus [3] = assay: Tested for in vivo inhibition of galactitol accumulation in the lens of galactose-fed rats at the dose of 25.1 (mg/kg/day); NS=Not significant; assay type: functional, organism-based; details: Lens of camera-type eye
[4] = target: Aldo-keto reductase family 1 member B1 (Bos taurus) (UniProt P16116); assay: Inhibition of aldose reductase activity in partially purified bovine lens preparation at 10e-5 M
Summary of the method: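 Partially purified bovine lens aldose reductase. Reduction of DL-glyceraldehyde substrate followed spectrophotometrically. Activity expressed as average inhibition at the tested concentrations, 1×10^-5, 1×10^-6, 1×10^-7 and 4×10^-6 M as printed; IC50 in M where given.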

Rattus norvegicus [5] = assay: Tested for in vivo inhibition of galactitol accumulation in the sciatic nerve of galactose-fed rats at the dose of 25.1 (mg/kg/day); NS=Not significant; assay type: functional, organism-based
Summary of the method: (§2)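 Rats were given a 20% galactose diet for 4 days, with the test compound administered in the diet. Sciatic nerve galactitol accumulation was measured, and activity is given as % inhibition at the stated daily dose (mg/kg/day). Values are mean ± SEM, n = 6 animals; p < 0.01 unless indicated. NS means no significant inhibition of polyol accumulation.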

Rattus norvegicus [6] = assay: Tested for in vivo inhibition of galactitol accumulation in the sciatic nerve of galactose-fed rats at the dose of 1.0 (mg/kg/day); NS=Not significant; assay type: functional, organism-based; summary of the method: as §2
Rattus norvegicus [7] = assay: Tested for in vivo inhibition of galactitol accumulation in the lens of galactose-fed rats at the dose of 50 (mg/kg/day); assay type: functional, Lens of camera-type eye
Rattus norvegicus [8] = assay: Tested for in vivo inhibition of galactitol accumulation in the sciatic nerve of galactose-fed rats at the dose of 50 (mg/kg/day); assay type: functional; summary of the method: as §1
Rattus norvegicus [9] = assay: Tested for in vivo inhibition of galactitol accumulation in the sciatic nerve of galactose-fed rats at the dose of 69.2 (mg/kg/day); NS=Not significant; assay type: functional, organism-based; summary of the method: as §1
Rattus norvegicus [10] = assay: Tested for in vivo inhibition of galactitol accumulation in the lens of galactose-fed rats at the dose of 69.2 (mg/kg/day); NS=Not significant; assay type: functional, organism-based; details: Lens of camera-type eye
Summary of the method: (§3)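 Galactosemic rats were fed 20% galactose for 4 days, with the compound mixed into the diet. […] galactitol accumulation was measured, and activity is given as % inhibition at the stated daily dose (mg/kg/day). Values are mean ± SEM of six animals; p < 0.01 unless indicated. NS means no significant inhibition of polyol accumulation.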

Rattus norvegicus [11] = assay: Tested for in vivo inhibition of galactitol accumulation in the sciatic nerve of galactose-fed rats at the dose of 1.1 (mg/kg/day); assay type: functional; summary of the method: as §2
Rattus norvegicus [12] = assay: Tested for in vivo inhibition of galactitol accumulation in the sciatic nerve of galactose-fed rats at the dose of 24.9 (mg/kg/day); assay type: functional; summary of the method: as §2
Rattus norvegicus [13] = assay: Tested for in vivo inhibition of galactitol accumulation in the lens of galactose-fed rats at the dose of 24.9 (mg/kg/day); NS=Not significant; assay type: functional, organism-based; details: Lens of camera-type eye
[14] = target: Aldo-keto reductase family 1 member B1 (Bos taurus) (UniProt P16116); assay: Inhibition of aldose reductase activity in partially purified bovine lens preparation at 4*10 e-8 M
Rattus norvegicus [15] = assay: Tested for in vivo inhibition of galactitol accumulation in the lens of galactose-fed rats at the dose of 87.3 (mg/kg/day); NS=Not significant; assay type: functional, organism-based; details: Lens of camera-type eye; summary of the method: as §3
Rattus norvegicus [16] = assay: Tested for in vivo inhibition of galactitol accumulation in the sciatic nerve of galactose-fed rats at the dose of 87.3 (mg/kg/day); NS=Not significant; assay type: functional, organism-based; summary of the method: as §1
Rattus norvegicus [17] = assay: Tested for in vivo inhibition of galactitol accumulation in the sciatic nerve of galactose-fed rats. at the dose of 1.0 (mg/kg/day); NS=Not significant; assay type: functional, organism-based; summary of the method: as §1
Rattus norvegicus [18] = assay: Tested for in vivo inhibition of galactitol accumulation in the lens of galactose-fed rats at the dose of 25.2 (mg/kg/day); NS=Not significant; assay type: functional, organism-based; details: Lens of camera-type eye
Rattus norvegicus [19] = assay: Tested for in vivo inhibition of galactitol accumulation in the sciatic nerve of galactose-fed rats at the dose of 25.2 (mg/kg/day); NS=Not significant; assay type: functional, organism-based; summary of the method: as §2
Rattus norvegicus [20] = assay: Tested for in vivo inhibition of galactitol accumulation in the lens of galactose-fed rats at the dose of 47.7 (mg/kg/day); NS=Not significant; assay type: functional, organism-based; details: Lens of camera-type eye
Rattus norvegicus [21] = assay: Tested for in vivo inhibition of galactitol accumulation in the sciatic nerve of galactose-fed rats at the dose of 47.7 (mg/kg/day); NS=Not significant; assay type: functional, organism-based; summary of the method: as §2
Rattus norvegicus [22] = assay: Tested for in vivo inhibition of galactitol accumulation in the sciatic nerve of galactose-fed rats at the dose of 47.2 (mg/kg/day); NS=Not significant; assay type: functional, organism-based; summary of the method: as §2
Rattus norvegicus [23] = assay: Tested for in vivo inhibition of galactitol accumulation in the lens of galactose-fed rats at the dose of 47.2 (mg/kg/day); NS=Not significant; assay type: functional, organism-based; details: Lens of camera-type eye
Rattus norvegicus [24] = assay: Tested for in vivo inhibition of galactitol accumulation in the sciatic nerve of galactose-fed rats at the dose of 25 (mg/kg/day); NS=Not significant; assay type: functional, organism-based; summary of the method: as §2
Rattus norvegicus [25] = assay: Tested for in vivo inhibition of galactitol accumulation in the lens of galactose-fed rats at the dose of 25 (mg/kg/day); NS=Not significant; assay type: functional, organism-based; details: Lens of camera-type eye

In the case of `O=C(O)CN1C(=O)c2ccccc2C(Cc2ccc(Br)cc2F)C1=O` (stereo not drawn), the inhibition (Rattus norvegicus [1]) is reported as “inactive” and the inhibition (Rattus norvegicus [2]) is reported as “inactive”.
`CCNC(=O)CC1C(=O)N(Cc2ccc(Br)cc2F)C(=O)c2ccc(F)cc21` (stereo not drawn) was tested, and the inhibition (Rattus norvegicus [3]) was “inactive”, the inhibition [4] was 80% and the inhibition (Rattus norvegicus [5]) was “inactive”.
`CN1C(=O)CC2(C1=O)C(=O)N(C)C(=O)c1ccc(Cl)cc12` (stereo not drawn) was tested, and the inhibition (Rattus norvegicus [6]) was “inactive” and the inhibition [4] was “inactive”.
`NN1C(=O)CC2(C1=O)C(=O)N(Cc1nc3cc(C(F)(F)F)ccc3s1)C(=O)c1ccccc12` (stereo not drawn) was tested, and the Inhibition (Rattus norvegicus [7]) was 61%, the Inhibition (Rattus norvegicus [8]) was 96% and the inhibition [4] was “inactive”.
With `CN1C(=O)c2ccccc2C(CC(=O)O)C1=O` (stereo not drawn) the inhibition (Rattus norvegicus [9]) was “inactive”, the inhibition (Rattus norvegicus [10]) was “inactive” and the inhibition [4] was 70%.
With `CN1C(=O)CC2(C1=O)C(=O)N(Cc1ccc(Br)cc1F)C(=O)c1ccccc12` (stereo not drawn) the Inhibition (Rattus norvegicus [11]) was 76% and the inhibition [4] was “inactive”.
`CC1(CC(=O)O)C(=O)N(Cc2ccc(Cl)c(Cl)c2)C(=O)c2ccccc21` (stereo not drawn) showed an inhibition [4] of 45%.
`CC(=O)NN1C(=O)CC2(C(=O)N(Cc3nc4cc(C(F)(F)F)ccc4s3)C(=O)c3ccccc32)C1=O` (stereo not drawn) was tested, and the Inhibition (Rattus norvegicus [7]) was 40%, the Inhibition (Rattus norvegicus [8]) was 94% and the inhibition [4] was “inactive”.
With `CN1C(=O)CC2(C1=O)C(=O)N(Cc1cccc(C(F)(F)F)c1)C(=O)c1ccccc12` (stereo not drawn) the Inhibition (Rattus norvegicus [12]) was 28% and the inhibition [4] was “inactive”.
For `O=C(O)CC1C(=O)N(Cc2ccc(Br)cc2F)C(=O)c2ccc(F)cc21` (stereo not drawn), the inhibition (Rattus norvegicus [13]) was “inactive”, the Inhibition (Rattus norvegicus [12]) was 47% and the inhibition [14] was 80%.
In the case of `O=C1CC2(N1)C(=O)N(Cc1ccc(Br)cc1F)C(=O)c1ccccc12` (stereo not drawn), the inhibition (Rattus norvegicus [1]) is reported as “inactive” and the inhibition (Rattus norvegicus [2]) is reported as “inactive”.
For `CCN1C(=O)c2ccccc2C(CC(=O)NC(=O)OC)C1=O` (stereo not drawn), the inhibition (Rattus norvegicus [15]) was “inactive”, the inhibition [4] was “inactive” and the inhibition (Rattus norvegicus [16]) was “inactive”.
`O=C(O)CC1C(=O)N(Cc2ccc(Br)cc2F)C(=O)c2cc(F)ccc21` (stereo not drawn) was tested, and the inhibition [14] was 42%.
`CCCCN1C(=O)CC2(C1=O)C(=O)N(Cc1ccc(Br)cc1F)C(=O)c1ccc(F)cc12` (stereo not drawn) was tested, and the inhibition (Rattus norvegicus [17]) was “inactive” and the inhibition [4] was “inactive”.
In the case of `COC(=O)NC(=O)CC1C(=O)N(C)C(=O)c2cc(OC)ccc21` (stereo not drawn), the inhibition [4] is reported as 72%, the inhibition (Rattus norvegicus [18]) is reported as “inactive” and the inhibition (Rattus norvegicus [19]) is reported as “inactive”.
With `COC(=O)NC(=O)CC1C(=O)N(C)C(=O)c2ccc([N+](=O)[O-])cc21` (stereo not drawn) the inhibition (Rattus norvegicus [20]) was “inactive”, the inhibition (Rattus norvegicus [21]) was “inactive” and the inhibition [4] was 67%.
With `CN1C(=O)CC2(C1=O)C(=O)N(Cc1ccc(C(F)(F)F)cc1)C(=O)c1ccccc12` (stereo not drawn) the inhibition [4] was “inactive” and the inhibition (Rattus norvegicus [5]) was “inactive”.
In the case of `COC(=O)NC(=O)CC1C(=O)N(C)C(=O)c2ccc(OC)cc21` (stereo not drawn), the inhibition (Rattus norvegicus [22]) is reported as “inactive”, the inhibition (Rattus norvegicus [23]) is reported as “inactive” and the inhibition [4] is reported as 53%.
With `NC(=O)CC1C(=O)N(Cc2ccc(Br)cc2F)C(=O)c2ccc(F)cc21` (stereo not drawn) the inhibition (Rattus norvegicus [24]) was “inactive”, the inhibition (Rattus norvegicus [25]) was “inactive” and the inhibition [4] was 88%.
For `CCCN1C(=O)CC2(C1=O)C(=O)N(Cc1ccc(Br)cc1F)C(=O)c1ccccc12` (stereo not drawn), the inhibition (Rattus norvegicus [6]) was “inactive” and the inhibition [4] was “inactive”.
